Assay results taken from ChEMBL document CHEMBL1135477, “Antifungal agents. 10. New derivatives of 1-[(aryl)[4-aryl-1H-pyrrol-3-yl]methyl]-1H-imidazole, synthesis, anti-candida activity, and quantitative structure-analysis relationship studies” (J Med Chem, 2002).
In brackets after ≈: the same amount, converted by molar mass.

Columns and labels:
Format in all cases: functional
[1] = tested on: Candida albicans; test: In vitro antifungal activity against 40 strains of Candida albicans at pH 5.8; (range is from 2 to 128)
Method in brief: (§1)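 Broth serial-dilution MIC against 40 clinical C. albicans isolates from hospitalized patients, grown in Sabouraud broth at pH 7.2 or 5.8. Cells were pre-grown 18 h at 37 °C, inoculated at 10³/mL, and read at 24 h, 37 °C. Doubling dilutions ran 0.25–256 μg/mL from a DMSO/water solution. MIC was the lowest concentration with no visible growth against a DMSO/water blank.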

[2] = tested on: Candida; test: Tested In vitro for antifungal activity against Candida species. at pH 7.2; (percent of resistant species at 256 ug/mL)
Method in brief: (§2)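 Broth serial-dilution test in Sabouraud broth at pH 7.2 or 5.8, against 3 fresh clinical non-albicans isolates (two C. glabrata, one C. krusei). Inocula were 10³/mL, pre-grown 18 h at 37 °C. Compound was twofold-diluted over 0.25–256 µg/mL and read at 24 h, 37 °C for visible growth.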

[3] = tested on: Candida; test: Tested in vitro for antifungal activity against Candida species. at pH 5.8 (percent of resistant species at 256 ug/mL); method in brief: as §2
[4] = tested on: Candida albicans; test: In vitro antifungal activity against 40 strains of Candida albicans at pH 5.8; method in brief: as §1
[5] = molecular target: Lanosterol 14-alpha demethylase (Candida albicans (strain SC5314 / ATCC MYA-2876) (Yeast), UniProt P10613); test: Anticandida activity- (MIC90 compound) / (MIC90 bifonazole)
[6] = tested on: Candida albicans; test: In vitro antifungal activity against 40 strains of Candida albicans at pH 5.8; (percent of resistant species at 256 ug/mL)
Method in brief: (§3)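 Broth serial-dilution test in Sabouraud broth at pH 7.2 or 5.8, against 40 fresh clinical C. albicans isolates from hospitalized patients. Inocula were 10³/mL, pre-grown 18 h at 37 °C in Sabouraud dextrose broth. Compound from a DMSO/water stock was twofold-diluted over 0.25–256 µg/mL. Visible growth was read at 24 h, 37 °C.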

[7] = tested on: Candida albicans; test: In vitro antifungal activity against 40 strains of Candida albicans at pH 7.2; (percent of resistant species at 256 ug/mL); method in brief: as §3
[8] = tested on: Candida albicans; test: In vitro antifungal activity against 40 strains of Candida albicans at pH 7.2; minimum inhibitory concentration (range is from 2 to 256); method in brief: as §1
[9] = tested on: Candida; test: Tested In vitro for antifungal activity against Candida species. at pH 7.2; (range is from 8 to 128)
Method in brief: (§4)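 Liquid serial-dilution MIC against 3 freshly isolated clinical Candida strains (two C. glabrata, one C. krusei) in Sabouraud broth at pH 7.2 or 5.8. Inoculum was 10³/mL after 18 h pre-culture at 37 °C, read at 24 h, 37 °C. Range was 0.25–256 μg/mL. Endpoint was no visible growth versus a DMSO/water blank.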

[10] = tested on: Candida; test: Tested in vitro for antifungal activity against Candida species. at pH 5.8 (range is from 16 to 256); method in brief: as §4
[11] = tested on: Candida; test: Tested In vitro for antifungal activity against Candida species. at pH 7.2; method in brief: as §4
[12] = tested on: Candida; test: Tested in vitro for antifungal activity against Candida species. at pH 5.8; method in brief: as §4
[13] = tested on: Candida albicans; test: In vitro antifungal activity against 40 strains of Candida albicans at pH 7.2; method in brief: as §1
[14] = tested on: Candida albicans; test: IIn vitro antifungal activity against 40 strains of Candida albicans at pH 7.2; minimum inhibitory concentration (range is from 16 to 256); method in brief: as §1
[15] = tested on: Candida albicans; test: In vitro antifungal activity against 40 strains of Candida albicans at pH 5.8; (range is from 32 to 256); method in brief: as §1
[16] = tested on: Candida; test: Tested in vitro for antifungal activity against Candida species. at pH 5.8; value ranges from 128 to >256
Method in brief: (§5)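 Fresh clinical isolates (two C. glabrata, one C. krusei) were pre-grown 18 h at 37 °C in Sabouraud dextrose broth. Broth double-dilution was run in Sabouraud broth at pH 5.8 or 7.2 over 0.25–256 µg/mL from a DMSO/water stock, with 10³/mL inoculum.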

[17] = tested on: Candida albicans; test: In vitro antifungal activity against 40 strains of Candida albicans at pH 5.8; value ranges from 128 to >256; method in brief: as §1
[18] = tested on: Candida albicans; test: In vitro antifungal activity against 40 strains of Candida albicans at pH 7.2; minimum inhibitory concentration ( range is from 32 to 128); method in brief: as §1
[19] = tested on: Candida; test: Tested In vitro for antifungal activity against Candida species. at pH 7.2; value ranges from 256 to >256; method in brief: as §4
[20] = tested on: Candida; test: Tested in vitro for antifungal activity against Candida species. at pH 5.8; value ranges from 256 to >256; method in brief: as §5

Sequence of Lanosterol 14-alpha demethylase (P10613 whole entry): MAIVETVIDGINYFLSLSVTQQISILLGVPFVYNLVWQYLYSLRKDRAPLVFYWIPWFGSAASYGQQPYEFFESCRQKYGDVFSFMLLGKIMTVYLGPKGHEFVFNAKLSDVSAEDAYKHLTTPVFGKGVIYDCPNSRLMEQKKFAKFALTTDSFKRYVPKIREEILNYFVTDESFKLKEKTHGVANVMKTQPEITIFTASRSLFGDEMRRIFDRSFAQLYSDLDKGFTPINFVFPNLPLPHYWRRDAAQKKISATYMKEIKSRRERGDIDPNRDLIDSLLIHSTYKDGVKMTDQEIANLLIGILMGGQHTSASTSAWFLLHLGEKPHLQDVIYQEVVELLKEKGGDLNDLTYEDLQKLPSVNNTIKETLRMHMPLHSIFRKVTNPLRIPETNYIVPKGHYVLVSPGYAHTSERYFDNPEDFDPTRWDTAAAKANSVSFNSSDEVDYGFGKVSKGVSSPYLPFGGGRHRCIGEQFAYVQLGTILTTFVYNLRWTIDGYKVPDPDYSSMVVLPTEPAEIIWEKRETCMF

SMILES | Resistance [2] | Resistance [3] | MIC [4] | MIC50 [4] | MIC90 [4] | Ratio [5] | Resistance [6] | Resistance [7] | MIC [11] | MIC50 [11] | MIC90 [11] | MIC [12] | MIC50 [12] | MIC90 [12] | MIC [13] | MIC50 [13] | MIC90 [13] | other results
O=[N+]([O-])c1ccc(-c2c[nH]cc2[C@@H](c2ccc(Cl)cc2Cl)n2ccnc2)cc1 | 0% | 0% | 15 µg/mL (≈ 36.4 µM) | 8 µg/mL (≈ 19.4 µM) | 8 µg/mL (≈ 19.4 µM) | 1.5 | 0% | 0% | 56 µg/mL (≈ 136 µM) | 32 µg/mL (≈ 77.4 µM) | 128 µg/mL (≈ 310 µM) | 133 µg/mL (≈ 323 µM) | 128 µg/mL (≈ 310 µM) | 256 µg/mL (≈ 619 µM) | 14.7 µg/mL (≈ 35.6 µM) | 8 µg/mL (≈ 19.4 µM) | 8 µg/mL (≈ 19.4 µM) | Range [1]: 128 µg/mL; Range [8]: 256 µg/mL; Range [9]: 128 µg/mL; Range [10]: 256 µg/mL
Oc1ccc(-c2c[nH]cc2[C@@H](c2ccc(Cl)cc2Cl)n2ccnc2)cc1 | 0% | 67% | 150 µg/mL (≈ 390 µM) | 32 µg/mL (≈ 83.3 µM) | 128 µg/mL (≈ 333 µM) | 26 | 26% | 0% | 256 µg/mL (≈ 666 µM) | 256 µg/mL (≈ 666 µM) | 256 µg/mL (≈ 666 µM) | 128 µg/mL (≈ 333 µM) | > 256 µg/mL | > 256 µg/mL | 77.8 µg/mL (≈ 202 µM) | 16 µg/mL (≈ 41.6 µM) | 256 µg/mL (≈ 666 µM) | Range [14]: 256 µg/mL; Range [15]: 256 µg/mL; Range [16]: >256 µg/mL; Range [11]: 256 µg/mL
Nc1ccc(-c2c[nH]cc2[C@@H](c2ccc(Cl)cc2Cl)n2ccnc2)cc1 | 67% | 67% | 219 µg/mL (≈ 572 µM) | > 256 µg/mL | > 256 µg/mL | 52 | 80% | 54% | 256 µg/mL (≈ 668 µM) | > 256 µg/mL | > 256 µg/mL | 256 µg/mL (≈ 668 µM) | > 256 µg/mL | > 256 µg/mL | 85 µg/mL (≈ 222 µM) | > 256 µg/mL | > 256 µg/mL | Range [17]: >128 µg/mL; Range [18]: 128 µg/mL; Range [19]: >256 µg/mL; Range [20]: >256 µg/mL
